PAD4 inh – human PAD4 inhibitors, primary screen, biochemical, fluorescence polarization, 1536-well format; inhibition, % at 6.36 µM; Protein-arginine deiminase type-4 (Homo sapiens), Q9UM07; AID 485272, 2010; 330,000 tested, 0.41% active; recombinant PAD4, RCA probe fluorescence polarization;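 active = percent inhibition above a cutoff equal to the mean of all tested compounds plus 3 SD, cut at about 15% in these data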;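 also: 0% = PAD4 with RCA probe and DMSO and 100% = probe without PAD4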
GSTO1 inh – inhibitors of recombinant GSTO1, primary screen, counter-screen for RBBP9 inhibitor project, biochemical, fluorescence polarization | Glutathione S-transferase omega-1 (Homo sapiens), P78417 | activity-based probe fluorescence polarization | inhibition, % at 5.96 µM | 300,000 tested, 1.1% active;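 active = inhibition above the campaign mean inhibition plus 3 SD, cut at about 35% in these data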;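 also: 0% = GSTO1-1 with DMSO and 100% = wells lacking GSTO1-1 enzyme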
Target sequence (P78417 whole entry, looked up): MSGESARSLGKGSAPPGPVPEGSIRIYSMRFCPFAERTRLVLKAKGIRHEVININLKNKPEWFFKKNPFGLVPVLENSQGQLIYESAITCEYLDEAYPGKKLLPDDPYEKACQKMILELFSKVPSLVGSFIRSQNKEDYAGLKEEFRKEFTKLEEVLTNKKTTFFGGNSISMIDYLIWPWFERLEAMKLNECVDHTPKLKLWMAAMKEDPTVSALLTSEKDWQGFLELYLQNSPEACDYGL
TDP2 inh – human TDP2 enzyme inhibitors, primary screen, biochemical, epi absorbance, recombinant enzyme; inhibition, % at 12.8 µM; 370,000 tested, 0.34% active; T5PNP hydrolysis, p-nitrophenol absorbance 415 nm;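 active = inhibition above the mean of all tested compounds plus 3 SD, set per campaign, cut at about 25% in these data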;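 also: 0% = DMSO with enzyme and 100% = buffer with substrate but no TDP2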
Target sequence (O95551 whole entry, looked up): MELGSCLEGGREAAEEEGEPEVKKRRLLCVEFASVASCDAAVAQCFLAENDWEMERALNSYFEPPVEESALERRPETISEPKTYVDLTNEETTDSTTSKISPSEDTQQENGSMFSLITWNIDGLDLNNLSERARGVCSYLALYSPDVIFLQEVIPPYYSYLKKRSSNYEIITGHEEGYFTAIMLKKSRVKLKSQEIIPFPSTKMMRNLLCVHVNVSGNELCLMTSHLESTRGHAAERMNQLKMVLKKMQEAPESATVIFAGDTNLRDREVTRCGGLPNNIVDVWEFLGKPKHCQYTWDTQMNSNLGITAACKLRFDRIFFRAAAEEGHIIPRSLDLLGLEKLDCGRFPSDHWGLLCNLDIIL
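Assay system: recombinant human TDP2 / Reagent: T5PNP substrate at 5 mM, a TopII-DNA adduct mimic / Measured by: epi absorbance from released p-nitrophenol / Evaluation: % inhibition relative to enzyme-containing and enzyme-free wells / Control set: enzyme-free and DMSO wells / Replicates: each compound tested once, singlicate / Schedule: enzyme reaction with compound for 2 h at 37 °C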
CTSL1 counter – Fasciola hepatica cathepsin L1 inhibitors, primary screen, counter-screen for PFM18AAP inhibitor project, biochemical, QFRET, fluorogenic peptide substrate | recombinant F. hepatica cathepsin L1, Z-Leu-Arg-MCA fluorescence | inhibition, % at 5.96 µM | 300,000 tested, 0.49% active | AID 1906, 2009;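 active = inhibition above the mean of all tested compounds plus 3 SD, set per screening campaign, cut at about 17% in these data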;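 also: 0% = plate median of test compound wells and 100% = 1 µM Z-Phe-Ala-diazomethylketone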
PAD4 FP conf – human PAD4 inhibitors, confirmation, biochemical, fluorescence polarization; shares compounds with PAD4 inh; recombinant PAD4, RCA probe fluorescence polarization; inhibition, % at 6.36 µM; 1,200 tested, 28% active; AID 488796, 2010;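 active = mean inhibition across replicates above the hit cutoff set by the earlier primary screen, cut at about 15% in these data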;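 also: inhibitors block active-site labeling by the probe so polarization falls; 0% = PAD4 with probe and DMSO and 100% = probe without PAD4 enzyme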
* = called active by the depositor; x = no result given. The list is not random: actives were taken first. Their share in the collection is about 1.4%.

SMILES	PAD4 inh	GSTO1 inh	TDP2 inh	CTSL1 counter	PAD4 FP conf
CCOC(=O)c1c(N2C(=O)CC(Sc3ccccc3C(=O)O)C2=O)sc(C)c1C (stereo unspecified)	16.9*	3.5	-7.6	-1.6	14.6
O=C(c1cc(Cl)cc(Cl)c1)N1CC[C@H]2[C@H](CCCN2Cc2ccccc2)C1	x	x	0.4	x	x
O=C(NCCc1ccccc1)OCc1cn(-c2cccc(C(F)(F)F)c2)nn1	x	x	3.7	x	x
Cc1ccccc1N1CCN(C(=S)c2ccc([N+](=O)[O-])cc2)CC1	19.5*	-0.8	-2.0	3.8	1.6
COc1ccc(NC(=O)NC2CCN(S(=O)(=O)c3ccc(F)cc3)CC2)cc1OC	x	x	-6.0	x	x
O=C1C(NS(=O)(=O)c2cccs2)=C(N2CCOCC2)C(=O)c2ccccc21	-10.4	7.4	11.7	0.7	x
O=c1c2ccccc2sn1-c1ccccc1	36.4*	-4.8	4.3	-3.0	41.4*
CCN(CC)c1ccc(N=Cc2ccc(N(CC)CC)cc2O)cc1	16.7*	57.4*	7.8	-1.4	-2.7
CN1C(=O)c2cc(NC(=O)C3CC3)ccc2OC[C@H]2O[C@@H](CC(=O)NC3CCC3)CC[C@@H]21	x	x	-4.9	x	x
COC/C=C/C1=CC2=CC(=O)C(C)(OC(=O)c3cnc4ccccc4n3)C(=O)C2=CN1CC1CC1 (stereo unspecified)	23.8*	21.7	x	1.2	3.2
Cc1ccc(S(=O)(=O)Nc2ccc(O)c(Sc3ncn[nH]3)c2)cc1	-5.2	14.5	-1.4	-6.0	x
CCN(CC)c1ccc(N)cc1	-51.4	x	x	x	x
CCOC(=O)C1=C(C)N=c2s/c(=C\c3ccc(OCC(=O)O)c(OC)c3)c(=O)n2C1c1ccc(OC)cc1 (stereo unspecified)	15.4*	-9.9	17.5	10.4	2.7
O=C(NCC(c1cccs1)N1CCOCC1)c1ccccc1NS(=O)(=O)c1cccc([N+](=O)[O-])c1 (stereo unspecified)	4.1	-4.0	2.6	0.5	x
CCCCNS(=O)(=O)CC1NCc2cc(OC)ccc21 (stereo unspecified)	x	x	5.5	x	x
COc1ccccc1N1C(=O)c2ccc(C(=O)Nc3cccc(C(C)=O)c3)cc2C1=O	36.9*	0.5	-10.5	3.7	34.4*
O=C(CCn1nnc(-c2cccs2)n1)NCc1cccs1	x	x	5.1	x	x
Cc1ccc(NC(=O)CS(=O)CC(=O)Nc2ccccc2-c2ccc(C)o2)cc1 (stereo unspecified)	17.5*	31.4	1.7	4.6	1.4
CCn1c(CSc2nnc(-c3ccoc3C)n2C)nc2cc(S(=O)(=O)N(C)C)ccc21	31.8*	-4.8	4.0	-3.1	14.6
Cc1nn(-c2ccccc2)c2c1C(c1ccncc1)C(C#N)=C(N)O2 (stereo unspecified)	25.3*	15.6	4.8	-4.0	3.2
Cc1cc([N+](=O)[O-])nn1CCCC(=O)Nc1ccc2c(c1)OCO2	15.3*	0.6	-3.7	6.3	0.4
O=c1[nH]c2ccc(Br)cc2c(-c2ccccc2)c1N1CCOCC1	5.7	4.2	0.8	1.2	x
CCC(=O)N(Cc1cc(=O)[nH]c2ccccc12)c1ccc(C)cc1	15.4*	-17.5	-21.9	1.3	0.1
Cc1ccc(C2=Nc3ccccc3SC(c3cccc([N+](=O)[O-])c3)C2)cc1 (stereo unspecified)	18.2*	6.1	-8.5	-3.3	-5.7
COc1ccc(/C=C2\SC(N)=NC2=O)cc1	x	x	7.1	x	x
SMILES	PAD4 inh	GSTO1 inh	TDP2 inh	CTSL1 counter	PAD4 FP conf
COC(=O)c1ccc(N2NC(=O)/C(=C/c3cc(OC)c(OC)c(OC)c3)C2=O)cc1	-6.8	23.1	-5.3	3.4	x
C[C@@H]1CN([C@@H](C)CO)C(=O)CCCn2cc(nn2)CO[C@H]1CN(C)C(=O)Nc1cccc(Oc2ccccn2)c1	x	x	9.1	x	x
O=C(NCCCN1CCOCC1)c1ccc(Cl)cc1Cl	14.8*	2.1	-3.1	10.6	1.4
CCCC(=O)N(Cc1cc(=O)[nH]c2ccccc12)c1cccc(C)c1	22.0*	-4.8	5.2	1.5	48.9*
COc1ccc(-c2cc(=O)[nH]c(=O)[nH]2)cc1	-3.8	-11.5	6.9	1.0	x
Cc1cc2ncn(-c3ncccc3[N+](=O)[O-])c2cc1C	86.6*	6.8	-9.1	-1.6	-1.5
O=C(CC1Nc2cccc3cccc(c23)NC1=O)Nc1ccc(F)cc1 (stereo unspecified)	58.9*	26.3	5.0	4.1	2.9
COc1ccc(C2=CC(c3ccc(OC)c(OC)c3)NC(=S)N2)cc1 (stereo unspecified)	49.0*	-3.8	3.0	-2.2	55.7*
O=[N+]([O-])c1cccc(C2CC(c3ccccc3)=NN2c2ccccc2)c1 (stereo unspecified)	5.6	7.4	-5.5	1.9	x
C=CCNC(=O)C(=O)NCC1CCCN1S(=O)(=O)c1cccs1 (stereo unspecified)	26.6*	5.4	8.1	-1.7	10.2
CCN(c1ccccc1)S(=O)(=O)c1ccc2ccccc2c1	-6.2	-1.9	4.0	-6.3	x
COC(=O)c1cccc(NC(=O)CCc2c(C)noc2C)c1	31.4*	x	-5.8	x	-0.2
COC(=O)c1ccc(C(=O)OC)c(NC(=O)COc2ccccc2OC)c1	15.9*	-3.5	-0.1	0.5	18.1*
CCn1c(-c2cc(Br)cc(OC)c2O)nc2cc(S(=O)(=O)N(C)C)ccc21	17.6*	-9.6	3.5	-1.1	22.0*
COC(=O)c1c(C)oc2ccc(N(C(C)=O)S(=O)(=O)c3ccccc3)cc12	1.2	1.9	-4.7	-5.2	x
COC(=O)C1=C(C)N(Cc2ccccc2C(F)(F)F)C(=NCc2ccc3c(c2)OCO3)NC1c1ccc(Cl)cc1 (stereo unspecified)	x	x	-0.1	x	x
CC(C)C(C#CC1CC1)N(Cc1ccc2c(c1)OCO2)C(N)=NC(=O)/C=C/c1ccccc1 (stereo unspecified)	x	x	-6.4	x	x
COc1ccc(-c2[nH]nc3c2C(c2ccsc2)C(C#N)=C(N)O3)cc1 (stereo unspecified)	-13.1	24.9	13.9	1.5	x
Cc1ccc2nc(-c3ccc(NC(=O)CSc4nnc(-c5cccc(Cl)c5)n4Cc4ccco4)cc3)sc2c1	x	x	2.6	x	x
Cc1nc(SCC(=O)NCc2ccccc2)c2oc3ccccc3c2n1	21.5*	3.1	-3.8	5.0	-5.6
CCN1C(=O)[C@@H]2C(C(=O)c3cnccn3)=NN[C@@H]2C1=O	19.6*	4.7	9.5	-0.2	-6.7
COC(=O)c1ccc2c(c1)SC1=C(CCCC1=O)N2	42.6*	15.5	6.2	1.0	39.5*
Cc1cccc(NC(=S)Nc2ccc(N3CCOCC3)cc2)c1C	23.1*	5.6	19.1	-2.7	3.4
COc1cc(/C=C2\SC(N)=NC2=O)ccc1OCC(=O)Nc1ccc(C)cc1	-3.8	7.7	3.4	1.1	x
COc1cccc(/C=C2\Oc3ccc(O)cc3C2=O)c1O	15.7*	-12.5	-11.8	0.3	4.8
SMILES	PAD4 inh	GSTO1 inh	TDP2 inh	CTSL1 counter	PAD4 FP conf
CC(C)Cn1c(N)c(C(=O)COC(=O)Cc2cccs2)c(=O)n(C)c1=O	46.5*	-0.2	6.8	2.3	2.2
Cc1noc(C(=O)Nc2ccc3c(c2)OCO3)c1Cl	-1.2	6.6	2.6	0.7	x
CCCC(=O)N(Cc1cc(=O)[nH]c2ccccc12)c1ccccc1C	15.0*	-2.6	3.3	-2.7	16.8*
COC(=O)Cc1[nH]n(-c2nc3ccccc3s2)c(=O)c1C(C)=O	6.5	-5.1	17.4	-3.4	x
COc1ccc(CCN=CC2=C(O)CC(C)(C)CC2=O)cc1	-1.0	-1.9	9.1	-1.4	x
O=C(O)CSc1c2ccccc2cc2ccccc12	23.4*	2.1	19.3	-6.9	20.5*

From PubChem BioAssay
